Data as given in publication PMC12215001 (Scientific Reports, 2025).

Experiments:
N/P(14) cells [1] = assay: Western blot analysis; format: cell-based
Outline: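 N/P(14) cells were treated two ways: a concentration series for 24–48 h, or 10 µM for 6–48 h. Lysis was in SDS buffer, followed by SDS-PAGE and PVDF blotting. Probes: caspases, PARP, a CK2 substrate consensus (pS/pT)DXE antibody, and phospho-Akt (S129)/Akt and phospho-XRCC1. Bands were normalized to GAPDH as fold of control. Mean±S.D., n = 3, one-way ANOVA with Dunnett.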

J82 cells = assay: SRB assay, cell growth inhibition; format: cell-based; details: 48 h
Outline: (§1)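 Cell lines: NTUB1 and N/P(14) in RPMI 1640, J82 in EMEM, and J82R (J82 adapted stepwise to 10 µM cisplatin); all in 10% FBS at 37 °C, 5% CO2, passage <10, mycoplasma-tested. SV-HUC-1 was grown in F12K. Cells were treated 48 h in 96-well plates, then TCA-fixed (10%) and stained with 0.4% SRB. After 1% acetic acid washes, dye was dissolved in 10 mM Tris base and read at 515 nm. GI50 = concentration giving 50% growth inhibition.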

[2] = system: J82R cells (cisplatin-resistant subline of J82); assay: SRB assay, cell growth inhibition; format: cell-based; details: 48 h
Outline: as §1

[3] = system: N/P(14) cells (cisplatin-resistant subline of NTUB1); assay: SRB assay, cell growth inhibition; format: cell-based
Outline: as §1

NTUB1 cells = assay: SRB assay, cell growth inhibition; format: cell-based; details: 48 h
Outline: as §1

J82R cells = assay: Western blot analysis; format: cell-based; details: 24-48 h
Outline: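 J82R cells got the indicated test compound concentrations for 24–48 h. Proteins were extracted in SDS lysis buffer, run on SDS-PAGE, transferred to PVDF, and probed for caspase-3, -8, -9 and PARP. Band densities were normalized to GAPDH and expressed as fold of untreated control. Mean±S.D., n = 3–4, one-way ANOVA with Dunnett's test.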

N/P(14) cells [4] = assay: SRB assay, combination index; format: cell-based; details: 48 h, CI below one indicates synergism
Outline: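 N/P(14) cells got doxorubicin or mitomycin C, with or without test compound, for 48 h. Growth was measured by SRB staining: TCA fixation, 1% acetic acid wash, Tris solubilization, absorbance at 515 nm. Combination index was computed from the combined dose–effect data; CI < 1 taken as synergism.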

N/P(14) cells [5] = assay: RT-qPCR and Western blot of base excision repair genes; format: cell-based; details: 5 µM, 24 h (RT-qPCR)
Outline: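 For mRNA, cells got 5 µM test compound for 24 h. RNA was taken by TRIzol with 1-bromo-3-chloropropane phase separation and isopropanol precipitation, reverse-transcribed, then run by green-dye qPCR with gene-specific primers (n = 3, unpaired two-tailed t-test). Protein levels were read by western blot, with band densities normalized to GAPDH.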

N/P(14) cells [6] = assay: Cell cycle analysis, propidium iodide staining and flow cytometry; format: cell-based; details: 24-48 h, time- and concentration-dependent
[7] = system: SV-HUC-1 cells (normal uroepithelial); assay: SRB assay, cell growth inhibition; format: cell-based; details: SV-HUC1, 48 h
Outline: as §1

CK2α = CK2α (Homo sapiens, UniProt P68400); assay: In vitro CK2α kinase activity assay; format: biochemical; details: 10-dose, threefold serial dilution starting at 100 µM, 10 µM ATP
CK2α, sequence (P68400 whole entry): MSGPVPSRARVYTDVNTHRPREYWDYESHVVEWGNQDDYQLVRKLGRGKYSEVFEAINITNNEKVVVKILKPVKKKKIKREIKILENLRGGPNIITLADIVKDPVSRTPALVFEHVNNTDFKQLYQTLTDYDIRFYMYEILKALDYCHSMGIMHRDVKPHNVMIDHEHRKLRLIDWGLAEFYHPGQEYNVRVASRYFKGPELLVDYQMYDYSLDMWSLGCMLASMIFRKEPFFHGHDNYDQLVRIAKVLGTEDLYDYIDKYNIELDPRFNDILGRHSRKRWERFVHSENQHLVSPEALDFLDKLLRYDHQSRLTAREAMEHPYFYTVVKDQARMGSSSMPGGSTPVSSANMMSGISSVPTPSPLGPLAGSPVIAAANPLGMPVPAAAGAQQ

SMILES: O=C(O)c1ccc2c(c1)nc(Nc1cccc(Cl)c1)c1ccncc12 [CX-4945, reference compound]
- PARP cleavage (N/P(14) cells [1]; 24 h): increased
- phosphorylation of the downstream targets Akt and XRCC1 (N/P(14) cells [1]; 24 h, concentration-dependent): decreased

SMILES: N.N.[Cl][Pt][Cl] [cisplatin, reference compound]
- GI50 (J82 cells): 2.58 µM
- GI50 ([2]; J82R cells, SRB assay): 9.47 µM
- GI50 ([3]; N/P(14) cells, 48 h, SRB assay): 47.4 µM
- GI50 (NTUB1 cells): 7.89 µM

SMILES: O=c1cc(-c2ccc(Oc3c(O)cc4oc(-c5ccc(O)cc5)cc(=O)c4c3O)cc2)oc2cc(O)cc(O)c12 [Hinokiflavone]
- GI50 [2]: 0.98 µM
- cleavage of caspase-3, caspase-8, caspase-9, and PARP (J82R cells): enhanced
- GI50 ([3]; NTUB1, 48 h): 1.48 µM
- combination index (CI) (N/P(14) cells [4]; HNK with doxorubicin): below 1
- combination index (CI) (N/P(14) cells [4]; HNK with mitomycin C): below 1
- mRNA and protein levels of MUTYH, OGG1, and XRCC1 (N/P(14) cells [5]): reduced
- cleavage of caspase-3, caspase-8, caspase-9, and PARP (N/P(14) cells [1]; 24-48 h): enhanced
- phosphorylation of the CK2 substrate consensus sequence ((pS/pT)DXE) (N/P(14) cells [1]; 24 h and 48 h, concentration-dependent): suppressed
- accumulation of cells in the sub-G1 phase (N/P(14) cells [6]): significantly increased
- GI50 [7]: 4.09 µM
- CK2α kinase activity (CK2α): inhibited CK2α activity in a concentration-dependent manner
